Data: ChEMBL document CHEMBL1240504, “Synthesis of substituted thieno[2,3-d]pyrimidine-2,4-dithiones and their S-glycoside analogues as potential antiviral and antibacterial agents” (Eur J Med Chem, 2010)
Values after ≈ are worked out from the molar mass of the structure shown.

How the values were obtained:
Human alphaherpesvirus 1 = test: Antiviral activity against HSV1 infected in african green monkey Vero cells after 6 hrs by plaque reduction assay; type: functional; set-up: scale not given: the % may be the effect or the level left
Method in brief: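 Modified plaque reduction in 96-well trays with no thickening overlay. Compounds dissolved in DMSO and diluted into medium, then serially diluted and added in triplicate to confluent Vero monolayers. Titred HSV-1 added in medium with 10% calf serum. Incubated 6 h at 37 °C, 5% CO2. Cells fixed with 3.7% formaldehyde and examined visually. The end-point concentration was taken from the dilution series.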

Vero = test: Cytotoxicity against african green monkey Vero cells assessed as loss of monolayer present around the plaques; type: cell-based; details: Chlorocebus sabaeus
Method in brief: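 Vero monolayers in serial-dilution trays with HSV-1, run in triplicate, 6 h at 37 °C, 5% CO2. Cells fixed with 3.7% formaldehyde and examined visually. IC50 is the concentration giving about 50% loss of the monolayer around HSV-1 plaques.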

[1] = tested on: Human immunodeficiency virus 1; test: Antiviral activity against HIV1 infected in human CEM cells assessed as protection against virus-induced cytopathic effect after 6 days by XTT assay; type: functional, organism-based; details: Human immunodeficiency virus 1, CCRF-CEM, 144 h
Method in brief: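 CEM T4 lymphocytes received serially diluted compounds (DMSO stock diluted 1:100 in medium, 1:200 final dilution), then HIV-1. Incubated 6 days at 37 °C, 5% CO2. Formazan read spectrophotometrically after XTT, with microscopic check for viable cells. EC50 is the concentration giving 50% protection against the HIV cytopathic effect. AZT-treated wells served as positive control.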

CCRF-CEM = test: Cytotoxicity against […] human CEM cells after 6 days by XTT assay; type: cell-based; details: 144 h
Method in brief: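 Uninfected CEM cultures given serial compound dilutions (DMSO, 1:200 final dilution). Incubated 6 days at 37 °C, 5% CO2, then read by XTT formazan. IC50 is the molar concentration causing 50% inhibition of cell growth.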

[2] = Therapeutic index, ratio of IC50 for human CEM cells to EC50 for HIV1; type: cell-based, CCRF-CEM; details: read-out: Ratio IC50/EC50
Method in brief: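 CEM T4 lymphocytes, with or without HIV-1, were incubated with serially diluted compounds (DMSO solution diluted 1:100 in medium; 1:200 final dilution after cells and virus were added) at 37 °C in 5% CO2 for 6 days. Controls were untreated and AZT-treated. Read-out was XTT formazan, measured spectrophotometrically plus microscopy. EC50 is 50% protection from cytopathic effect; IC50 is 50% growth inhibition in uninfected cultures.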

Escherichia coli [3] = test: Antibacterial activity against Escherichia coli MTCC 41 after 12 to 16 hrs by turbidity assay; type: functional
Method in brief: (§1)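 Broth dilution MIC in LB broth. Tubes inoculated, incubated 12–16 h and scored by eye for turbidity (growth) versus clear (no growth).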

Escherichia coli [4] = test: Antibacterial activity against Escherichia coli MTCC 41 at 128 mg/ml after 16 hrs by disk diffusion test; type: functional; set-up: dose or concentration left out as unconfirmed; details: MTCC 41, 16 h, read-out: IZ
Escherichia coli [5] = test: Antibacterial activity against Escherichia coli MTCC 41 at 64 mg/ml after 16 hrs by disk diffusion test; type: functional; set-up: dose or concentration left out as unconfirmed; details: MTCC 41, 16 h, read-out: IZ
Staphylococcus aureus [6] = test: Antibacterial activity against Staphylococcus aureus MTCC 1144 after 12 to 16 hrs by turbidity assay; type: functional; method in brief: as §1
Staphylococcus aureus [7] = test: Antibacterial activity against Staphylococcus aureus MTCC 1144 at 128 mg/ml after 16 hrs by disk diffusion test; type: functional; set-up: dose or concentration left out as unconfirmed; details: MTCC 1144, 16 h, read-out: IZ
Staphylococcus aureus [8] = test: Antibacterial activity against Staphylococcus aureus MTCC 1144 at 64 mg/ml after 16 hrs by disk diffusion test; type: functional; details: MTCC 1144, 16 h, read-out: IZ
Method in brief: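 Disk diffusion (zone of inhibition). Bacterial isolate spread evenly over an agar plate. A filter disk carrying a known amount of compound was placed on the surface and the compound left to diffuse. The inhibition zone in the lawn was read after 16 h incubation.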

Pseudomonas putida [9] = test: Antibacterial activity against ampicillin-resistant Pseudomonas putida MTCC 1072 after 12 to 16 hrs by turbidity assay; type: functional; method in brief: as §1
Pseudomonas putida [10] = test: Antibacterial activity against ampicillin-resistant Pseudomonas putida MTCC 1072 at 128 mg/ml after 16 hrs by disk diffusion test; type: functional; set-up: dose or concentration left out as unconfirmed; details: MTCC 1072, 16 h, read-out: IZ
Pseudomonas putida [11] = test: Antibacterial activity against ampicillin-resistant Pseudomonas putida MTCC 1072 at 64 mg/ml after 16 hrs by disk diffusion test; type: functional; set-up: dose or concentration left out as unconfirmed; details: MTCC 1072, 16 h, read-out: IZ

Structure (SMILES) | Activity (Human alphaherpesvirus 1) [%] | IC50 (Vero) [µM] | EC50 [1] [µM] | IC50 (CCRF-CEM) [µM] | selectivity ratio [2] | MIC (Escherichia coli [3]) [µg/mL] | zone of inhibition (Escherichia coli [4]) [mm] | zone of inhibition (Escherichia coli [5]) [mm] | MIC (Staphylococcus aureus [6]) [µg/mL] | zone of inhibition (Staphylococcus aureus [7]) [mm] | zone of inhibition at 64000 µg/mL (Staphylococcus aureus [8]) [mm] | MIC (Pseudomonas putida [9]) [µg/mL] | zone of inhibition (Pseudomonas putida [10]) [mm] | zone of inhibition (Pseudomonas putida [11]) [mm]
S=c1[nH]c(=S)c2c3c(sc2[nH]1)CCCC3 | 0 | 0.07 | > 100 | 6.5 | > 15.4 | 64 (≈ 252 µM) | > 3 | > 3 | 128 (≈ 503 µM) | > 3 | < 1 | 128 (≈ 503 µM) | > 3 | < 1
S=c1[nH]c(=S)c2c3c(sc2[nH]1)CCCCC3 | 0 | 0.09 | > 100 | 5.25 | > 19.1 | 64 (≈ 238 µM) | > 3 | > 3 | > 128 | > 2 | > 2 | 128 (≈ 477 µM) | > 3 | > 2
CSc1nc2sc3c(c2c(=S)[nH]1)CCCC3 | 0 | 0.64 | > 100 | > 100 | > 1 | 128 (≈ 477 µM) | > 3 | < 1 | 128 (≈ 477 µM) | > 3 | < 1 | 128 (≈ 477 µM) | > 3 | < 1
CSc1nc2sc3c(c2c(=S)[nH]1)CCCCC3 | 0 | 0.45 | > 100 | > 100 | > 1 | 128 (≈ 453 µM) | > 3 | < 1 | 128 (≈ 453 µM) | > 3 | > 2 | 128 (≈ 453 µM) | > 3 | < 1
OC[C@H]1O[C@@H](Sc2nc3sc4c(c3c(=S)[nH]2)CCCCC4)[C@H](O)[C@@H](O)[C@H]1O | 0 | 0.38 | > 100 | > 100 | > 1 | – | – | – | – | – | – | – | – | –
S=c1c2c3c(sc2nc2n(-c4ccccc4)nc(-c4ccccc4)n12)CCCC3 | – | – | – | – | – | 128 (≈ 309 µM) | > 3 | < 1 | 128 (≈ 309 µM) | > 3 | < 1 | 128 (≈ 309 µM) | > 3 | < 1
CC(=O)c1nn(-c2ccc([N+](=O)[O-])cc2)c2nc3sc4c(c3c(=S)n12)CCCC4 | – | – | – | – | – | 64 (≈ 150 µM) | > 3 | > 3 | > 128 | > 2 | > 2 | 128 (≈ 301 µM) | > 3 | > 2
CCOC(=O)c1nn(-c2ccc(C)cc2)c2nc3sc4c(c3c(=S)n12)CCCC4 | – | – | – | – | – | 128 (≈ 301 µM) | > 3 | < 1 | 128 (≈ 301 µM) | > 3 | > 2 | 128 (≈ 301 µM) | > 3 | < 1
CC(=O)OC[C@H]1O[C@@H](Sc2nc3sc4c(c3c(=S)[nH]2)CCCCC4)[C@H](OC(C)=O)[C@@H](OC(C)=O)[C@@H]1OC(C)=O | – | – | – | – | – | > 128 | > 2 | > 2 | > 128 | > 2 | > 2 | 128 (≈ 214 µM) | > 3 | > 2
OC[C@H]1O[C@@H](Sc2nc3sc4c(c3c(=S)[nH]2)CCCCC4)[C@H](O)[C@@H](O)[C@@H]1O | – | – | – | – | – | > 128 | < 1 | < 1 | > 128 | < 1 | < 1 | > 128 | < 1 | < 1
CC(=O)c1nn(-c2ccc(Cl)cc2)c2nc3sc4c(c3c(=S)n12)CCCC4 | 0 | 0.09 | > 100 | > 100 | > 1 | – | – | – | – | – | – | – | – | –
CC(=O)c1nn(-c2ccc(Cl)cc2)c2nc3sc4c(c3c(=S)n12)CCCCC4 | 0 | 0.07 | > 100 | > 100 | > 1 | – | – | – | – | – | – | – | – | –
CC(=O)OC[C@H]1O[C@@H](Sc2nc3sc4c(c3c(=S)[nH]2)CCCC4)[C@@H](OC(C)=O)[C@@H]1OC(C)=O | 0 | 1.39 | > 100 | > 100 | > 1 | 64 (≈ 125 µM) | > 3 | > 3 | 64 (≈ 125 µM) | > 3 | > 3 | 128 (≈ 250 µM) | > 3 | < 1
CC1(C)S[C@@H]2[C@H](NC(=O)[C@H](N)c3ccccc3)C(=O)N2[C@H]1C(=O)O [AMPICILLIN] | – | – | – | – | – | 16 (≈ 45.8 µM) | > 5 | > 5 | – | > 5 | > 5 | > 256 | 0 | 0
Cc1cn([C@H]2C[C@H](N=[N+]=[N-])[C@@H](CO)O2)c(=O)[nH]c1=O [ZIDOVUDINE] | – | – | – | 0.7 | – | – | – | – | – | – | – | – | – | –
